# Assay outcomes: PubChem, Sanford-Burnham Center for Chemical Genomics
# Shown are actives, neighbours in structure and some others; about 4.4% of the full set was active somewhere.
# SENP1 inh = human SENP1 catalytic domain inhibitors, primary screen, biochemical, FRET, uHTS; AID 624204, 2012; recombinant SENP1 catalytic domain, CyPet-SUMO1-YPet FRET cleavage; inhibition, % at 10 µM; 360,000 tested, 0.21% active;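 active means inhibition at least 30% at 10 µM, raw YFP signal under a set limit, fluorescence ratio 0.5 to 1.5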
# Target sequence (Q9P0U3 419-644 limits assumed): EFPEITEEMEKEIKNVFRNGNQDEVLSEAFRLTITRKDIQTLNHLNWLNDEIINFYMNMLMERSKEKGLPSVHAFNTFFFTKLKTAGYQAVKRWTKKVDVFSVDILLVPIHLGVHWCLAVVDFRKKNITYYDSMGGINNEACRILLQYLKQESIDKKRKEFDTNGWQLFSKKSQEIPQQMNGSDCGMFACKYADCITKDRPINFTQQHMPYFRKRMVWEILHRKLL
#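 Material: hSENP1 catalytic domain, recombinant; medium: Tris pH 8 with BME, BSA, NP40 and catalase; compound: single concentration of 10 µM compound, 0.5% DMSO final; technique: FRET read of cyan and yellow fluorescence; timing: 50 min enzyme reaction, room temperature, light-protected; reagent: SFCypet-SUMO1-SFYpet substrate at 25 nM; control set: no-enzyme low, enzyme-DMSO high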
# MPTP inh = mitochondrial permeability transition pore inhibitors, primary screen, biochemical, isolated mouse mitochondria, absorbance | Ca2+ swelling absorbance, 30 min | inhibition, % at 10 µM | 360,000 tested, 1.4% active | AID 602449, 2012;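 active means inhibition of 50% or more, scaled per plate between neutral and stimulator controls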
# NR3A LBD binder = binders of NR3A ligand-binding domain, primary screen, biophysical, differential scanning fluorimetry, uHTS; NR3A LBD differential scanning fluorimetry, Tm shift; 0% = protein alone, 100% = glycine-bound protein; Tm shift relative to glycine control, % at 25 µM; 340,000 tested, 2.5% active;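 active means melting temperature shift of at least 10% of the positive control shift, at one fixed dose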
# EBI2 block = EBI2 receptor antagonists, beta-arrestin recruitment, primary screen, cell-based, luminescence, 7a,25-OHC stimulation, uHTS | G-protein coupled receptor 183 (Homo sapiens), P32249 | 7a,25-OHC stimulated | inhibition, % at 5 µM | 360,000 tested, 0.81% active; in the data active means inhibition above about 38%;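 further: enzyme fragment complementation signal reports receptor beta-arrestin coupling in cells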
# Target sequence (P32249 whole entry, looked up, the tested form may be a part): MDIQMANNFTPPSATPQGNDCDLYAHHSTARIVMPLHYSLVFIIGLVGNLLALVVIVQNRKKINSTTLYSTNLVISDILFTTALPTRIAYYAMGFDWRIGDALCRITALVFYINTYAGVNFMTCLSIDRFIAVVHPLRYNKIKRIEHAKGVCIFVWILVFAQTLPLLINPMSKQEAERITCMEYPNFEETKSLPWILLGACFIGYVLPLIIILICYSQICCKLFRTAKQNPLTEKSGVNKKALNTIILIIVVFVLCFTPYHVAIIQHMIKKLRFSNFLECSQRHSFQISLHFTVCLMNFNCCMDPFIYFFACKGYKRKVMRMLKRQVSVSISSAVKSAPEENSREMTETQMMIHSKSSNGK
# A number is an active result; – = inactive; · = no result given.
SMILES,SENP1 inh,MPTP inh,NR3A LBD binder,EBI2 block
Cn1c2ccccc2c(=O)c2ccc(C#Cc3ccc(N)cc3)cc21,–,–,12,–
CCCCCCn1c(-c2ccco2)nc2oc3cc(OC)ccc3c(=O)c2c1=O,–,–,33,–
COc1ccc(CN2C[C@H]3CCCN3c3cc(Br)ccc3S2(=O)=O)cc1,–,–,18,–
CCCn1c(=S)[nH]c2cc(C(=O)N3CCN(C4CCCCC4)CC3)ccc2c1=O,–,–,15,–
CCN(CC)S(=O)(=O)c1ccc2oc(C(=O)NCCN3CCOCC3)c(C)c2c1,–,–,58.1,–
CC1CN=C(c2cccn2Cc2ccc(F)cc2Cl)O1 (stereo unspecified),–,–,12,–
Cn1c(=O)cc(OCC(=O)NCc2cccs2)c2ccccc21,–,–,–,–
COc1ccc(Br)cc1/C=C/C(=O)Nc1ccc(C)cc1,–,–,20,–
Cc1ccc(NC(=O)c2ccc(NCc3ccc(F)cc3)nc2)cc1,–,–,–,–
O=C(O)c1cc(NC(=O)c2ccccc2[N+](=O)[O-])ccc1O,–,–,–,–
O=[N+]([O-])c1ccc(Nc2ccccc2F)nc1,–,–,26.8,–
NS(=O)(=O)c1ccc(Sc2ccccn2)c([N+](=O)[O-])c1,–,–,–,–
COc1ccc(NC(=O)c2cc3ccccc3o2)cc1OC,–,–,26.2,–
CCCCCn1c(CN2CCN(c3cc(Cl)ccc3C)CC2)nc2c1c(=O)[nH]c(=O)n2C,–,–,24,–
CCCN1C(=O)/C(=C/c2nc3ccccc3c(=O)[nH]2)c2ccccc21,–,–,25,–
Cc1[nH]n(-c2ccccc2)c(=O)c1/C=N\NC(=O)C1COc2ccccc2O1 (stereo unspecified),–,–,–,–
C[C@H]1CN([C@@H](C)CO)C(=O)CCCn2nncc2CO[C@H]1CN(C)C(=O)c1cc(-c2ccccc2)on1,–,–,·,–
Cc1ccc2nc(SCC(=O)c3c(C)[nH]c4ccccc34)[nH]c2c1,–,–,12,–
CN(CC(=O)Nc1cccc(F)c1)C(=O)c1cn(-c2ccccc2)nc1-c1ccc(F)cc1,–,–,35,–
COc1ccc2nc3ccccc3nc2c1NC(=O)c1ccc(Cl)cc1,–,–,–,–
CCOC(=O)/C=C/C(=O)Nc1ccc(S(=O)(=O)Nc2cc(OC)nc(OC)n2)cc1,–,–,·,–
Cc1cc(NC(=O)/C=C/c2ccc(F)cc2)n(-c2nc3ccccc3[nH]2)n1,–,–,12,–
Cc1c(C(=O)N2CC(C)OC(C)C2)[nH]c2ccc(Br)cc12 (stereo unspecified),–,–,–,–
COc1ccc(Br)cc1/C=C/C(=O)Nc1ccc2ccccc2c1,–,–,15,–
Cc1ccc(NC(=O)COc2ccccc2)cc1Cl,–,–,–,–
SMILES,SENP1 inh,MPTP inh,NR3A LBD binder,EBI2 block
COc1cccc(-c2nn(C)c3sc(C(=O)NCCCN(C)Cc4ccccc4)cc23)c1,–,–,–,–
Cc1ccc(SCC(=O)Nc2ccc(-c3nc4ccccc4[nH]3)cc2)cc1,–,–,35.1,–
O=C(Nc1nc2ccc3ccccc3c2s1)c1ccc(N2CCCCC2)c([N+](=O)[O-])c1,–,–,19,–
Cc1cc(C)c2oc(C(=O)N3CCN(C)CC3)cc(=O)c2c1,–,–,–,–
Cc1ccccc1CNc1ncnc2cc(Cl)ccc12,–,–,–,–
O=[N+]([O-])c1ccc(N/N=C/c2ccc[nH]2)cc1,–,–,25,–
O=C(Nc1ccc(Cl)c(Cl)c1)c1ccc2c(c1)OCO2,–,–,37,–
O=c1cc(NS(=O)(=O)c2ccccc2)nc(SCc2ccc(Cl)cc2)[nH]1,–,–,20,–
Cc1ccc(S(=O)(=O)N(C)CC(=O)N(CC(C)C)C2CCS(=O)(=O)C2)cc1 (stereo unspecified),–,–,–,–
CCC[C@H]1NC(=O)[C@H](C)N(C)C(=O)C(C)(C)C(=O)C(C)NC(=O)[C@H](Cc2ccc(OC)cc2)N(C)C(=O)[C@H](C(C)C)N(C)C(=O)CNC(=O)[C@H](CC(C)C)N(C)C(=O)CNC(=O)[C@H]([C@@H](C)CC)OC(=O)[C@H]1C (stereo partly specified),·,·,–,·
COc1cc(NC(=O)c2ccno2)cc(C(=O)Nc2cccc(C(F)(F)F)c2)c1,–,–,–,–
CN1CCN(C(=O)c2cccc(-c3cnc4cnc(-c5ccccc5Oc5ccccc5)cn34)c2)CC1,–,–,·,–
CCN(CC)c1ccc(S(=O)(=O)N2CCCCC2)cc1NC(=O)C1CCC1,–,–,–,–
Cc1cc(C)c(/C=C(\C#N)S(=O)(=O)c2ccccc2)[nH]1,–,–,–,–
CCCC1=NN2C(=N)/C(=C\c3cc(C)n(-c4cc(C)cc(C)c4)c3C)C(=O)N=C2S1,–,–,12,–
O=S(=O)(CCc1ccncc1)c1ccc(Cl)cc1,–,–,–,–
Cc1nn(CCC#N)c(NC(=O)c2ccc(Cl)cc2Cl)c1P(=O)(Nc1ccc([N+](=O)[O-])cc1)N1CCOCC1 (stereo unspecified),–,–,–,–
Cc1ccc(NC(=O)c2cc(S(=O)(=O)NCCC3=CCCCC3)ccc2F)cc1,–,–,14.4,–
CC(=O)c1cccc(CN2CCC(n3nccc3NC(=O)CCc3ccccc3)CC2)c1,–,–,15,–
CCOC(=O)C1=C(c2ccccc2)NC(=S)NC1c1cccc([N+](=O)[O-])c1 (stereo unspecified),–,–,14,–
Cc1ccc(S(=O)(=O)N(C)CC(=O)NCCCc2ccccc2)cc1,–,–,–,–
Cc1[nH]c2ccccc2c1C(=O)CSC(=S)N(C)C,–,–,16,–
CCCCN(CCCC)CCNC(=O)c1cn(C)c2ccc(S(=O)(=O)N3CCCC3)cc2c1=O,–,–,–,–
COc1cc2cc(CN(Cc3cccs3)C(=S)Nc3ccccc3)c(=O)[nH]c2cc1OC,–,–,17,–
Cn1cc(C2=C(c3ccc(Cl)cc3Cl)C(=O)NC2=O)c2ccccc21,–,–,–,49
O=C(Cc1cccs1)Nc1nc(-c2ccc(F)c(F)c2)cs1,–,–,–,–
Cc1cccc(NCc2ccc(O)c3ncccc23)c1C,–,–,–,–
COCc1nnc(NC(=O)c2ccc(NC(C)=O)cc2)s1,–,–,24,–
O=C(NNC(=O)c1cc(-c2ccc(Cl)cc2Cl)nc2ccccc12)Nc1ccccc1,–,–,30,–
CC1(C)COC(c2cccn2Cc2ccc(F)cc2Cl)=N1,–,–,–,–
